In ChEMBL document CHEMBL1127061, “Hemicholinium and related lipids: inhibitors of protein kinase C” (J Med Chem, 1993):

Biological target: Protein kinase C (PKC)
Experiment: Inhibition of protein kinase C (PKC) purified from rat brain
In short: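 Mostly purified rat brain PKC, histone kinase assay on ice-set tubes: 3 nM TPA, 8 μg/mL phosphatidylserine, 1 mM EGTA (no calcium), 4% glycerol, 20 mM Tris-Cl pH 7.4. Started with [γ-32P]ATP (20 μM), MgCl2 10 mM, p-nitrophenyl phosphate 5 mM, lysine-rich histone 240 μg/mL; 30 °C, 10 min; radioactivity counted. Compounds 0.16–160 μg/mL, 2.4% DMSO final; duplicate runs averaged.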

| IC50 | Compound |
| --- | --- |
| 3.9 µM | CCCCCCCCCCCCCCCC1(OC)C[N+](C)(C)CCO1.[Br-] (configuration not stated) |
| 6.5 µM | CCCCCCCCCCCCCCCCCCC1(O)C[N+](C)(C)CCO1.[Br-] (configuration not stated) |
| 13 µM | CCCCCCCCCCCCC1(O)C[N+](C)(C)CCO1.[Br-] (configuration not stated) |
| 12 µM | CCCCCCCCCCCCCC1(O)C[N+](C)(C)CCO1.[Br-] (configuration not stated) |
| 7.6 µM | CCCCCCCCCCCCCCC1(O)C[N+](C)(C)CCO1.[Br-] (configuration not stated) |
| 7.3 µM | CCCCCCCCCCCCCCCC1(O)C[N+](C)(C)CCO1.[Br-] (configuration not stated) |
| 6.9 µM | CCCCCCCCCCCCCCCC(=O)C[N+](C)(C)CCCO.[Br-] |
| 170 µM | CCCCCCCCCCC1(O)C[N+](C)(C)CCO1.[Br-] (configuration not stated) |
| 7.6 µM | CCCCCCCCCCCCCCCCC1(O)C[N+](C)(C)CCO1.[Br-] (configuration not stated) |
| 7.1 µM | CCCCCCCCCCCCCCCCCC1(O)C[N+](C)(C)CCO1.[Br-] (configuration not stated) |
| 15.8 µM | CCCCCCCCCCCCCCCC(=O)OC(CC(=O)[O-])C[N+](C)(C)C (racemic) [Palmitoyl-carnitine] |
| 49.6 µM | CCCCCCCCCCCCCCC[C@@]1(O)C[N+](C)(C)C[C@@H](CC(=O)[O-])O1 [HEMIACYLCARNITINIUM] |
